Laboratory results from ChEMBL document CHEMBL1148730, “Design of noncompetitive interleukin-8 inhibitors acting on CXCR1 and CXCR2” (J Med Chem, 2007).
The source made the active and inactive calls. The calls are words filed in the database; no cut-off is given here.

Columns and labels:
[1] = Inhibition of CXCL8-induced cell migration in human PMN cells at 0.01 uM by chemotaxis assay; type: functional
Outline: (§1)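 Human PMNs from normal-donor buffy coats (dextran sedimentation, hypotonic lysis; 95% purity, >95% viability). Cells at 1.5-3 × 10⁶/mL preincubated 15 min at 37 °C with vehicle or compound, then seeded in triplicate in the upper well of a 48-well micro-chemotaxis chamber. Lower well held CXCL8 1 nM or CXCL1 10 nM. Chamber ran 45 min at 37 °C in 5% CO₂; filters were fixed and stained, and five 100× fields per well were counted.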

[2] = Inhibition of CXCL1-induced cell migration in human PMN cells at 0.01 uM by chemotaxis assay; type: functional; outline: as §1
[3] = Inhibition of CXCL1-induced cell migration human PMN cells at 0.1 uM chemotaxis assay; type: functional; outline: as §1
Macrophage = experiment: Inhibition of the LPS-induced PGE2 production in human macrophages at 10 uM; type: functional
L1.2 [4] = experiment: Inhibition of CXCL8-induced cell migration in L1.2 cells expressing wild type CXCR1 at up to 1000 nM by chemotaxis assay; type: functional, cell-based; details: Mus musculus
Outline: (§2)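 Mouse L1.2 lymphoma cells were transiently electroporated with wild-type or Ile43Val human CXCR1, with expression checked by flow cytometry at 48 h. Cells were kept overnight in 5 mM sodium butyrate, resuspended at 10⁷/mL, and pretreated 30 min at 37 °C with compound (1-1000 nM). Migration to 10 nM CXCL8, with compound in both chambers, ran 4 h at 37 °C through 5 µm Transwells. Cells were counted in a Bürker chamber and expressed as % of migration without compound, from ≥3 independent experiments.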

L1.2 [5] = experiment: Inhibition of CXCL8-induced cell migration in L1.2 cells expressing Ile43Val CXCR1 mutant by chemotaxis assay; type: functional, cell-based; details: Mus musculus; outline: as §2
L1.2 [6] = experiment: Inhibition of CXCL8-induced cell migration in L1.2 cells expressing CXCR1 by chemotaxis assay; type: functional, cell-based; details: Mus musculus; outline: as §2
L1.2 [7] = experiment: Inhibition of CXCL8-induced cell migration in L1.2 cells expressing wild type CXCR1 at 0.1 uM by chemotaxis assay; type: functional; details: Mus musculus; outline: as §2
[8] = Inhibition of CXCL8-induced cell migration in human PMN cells at 1 nM chemotaxis assay; type: functional; outline: as §1
[9] = Inhibition of CXCL8-induced cell migration in human PMN cells 0.1 uM chemotaxis assay; type: functional; outline: as §1

Compound	inhibition at 0.01 µM [1]	inhibition at 0.01 µM [2]	also measured
CC(C(=O)O)c1ccc(Cc2ccccc2)cc1 (centres undefined)	1%	35%	
CC(C(=O)O)c1ccc(C2CCCCC2)cc1 (centres undefined) [HEXAPROFEN]	10%		
CC(C)c1cccc(C(C)C(=O)O)c1 (centres undefined)	62%	55%	
CC(C(=O)O)c1cccc(C(C)(O)c2ccccc2)c1 (centres undefined)	0%		
C[C@@H](C(=O)Nc1nccs1)c1ccc(OS(=O)(=O)C(F)(F)F)cc1	57%	56%	
CC(C(=O)O)c1ccc(NS(=O)(=O)c2ccccc2)cc1 (centres undefined)	45%	14%	
CC(C(=O)O)c1ccc(CC2CCCCC2)cc1 (centres undefined)	2%	39%	
CC(C(=O)O)c1cccc(C(=O)c2ccco2)c1 (centres undefined)	-3%		
Cc1ccc(S(=O)(=O)Nc2ccc(C(C)C(=O)O)cc2)cc1 (centres undefined)	69%	0%	
C[C@@H](C(=O)Nc1ccccn1)c1ccc(OS(=O)(=O)C(F)(F)F)cc1	48%	50%	
C[C@@H](C(=O)NS(C)(=O)=O)c1ccc(OS(=O)(=O)C(F)(F)F)cc1 [LADARIXIN]	60%	61%	
C[C@@H](C(N)=O)c1ccc(OS(=O)(=O)C(F)(F)F)cc1	60%	58%	
C[C@@H](C(=O)NCC1CC1)c1ccc(OS(=O)(=O)C(F)(F)F)cc1	12%		
C[C@@H](C(=O)NC1CC1)c1ccc(OS(=O)(=O)C(F)(F)F)cc1	-11%		
CC(C(=O)O)c1ccc(OC(=O)c2ccccc2)cc1 (centres undefined)	32%		
CC(C(=O)O)c1ccc(CC2CC2)cc1 (centres undefined)	24%	30%	
CC(C(=O)O)c1ccc(N2Cc3ccccc3C2=O)cc1 (centres undefined) [INDOPROFEN]	50%		Inhibition [3]: 40%
CNC(=O)[C@H](C)c1ccc(OS(=O)(=O)C(F)(F)F)cc1	22%		
CC(C(=O)O)c1cccc(C(C)c2ccccc2)c1 (centres undefined)	55%	45%	
CC(C(=O)O)c1ccc(-c2cccs2)cc1 (centres undefined)	11%		
C[C@@H](C(=O)Nc1ccncc1)c1ccc(OS(=O)(=O)C(F)(F)F)cc1	11%		
CC(C(=O)O)c1cccc(C(=O)c2nccs2)c1 (centres undefined)	63%	48%	
C[C@@H](C(=O)NO)c1ccc(OS(=O)(=O)C(F)(F)F)cc1	48%	50%	
CC(C(=O)O)c1cccc(C(=O)C2CCCCC2)c1 (centres undefined)	5%	4%	
CC(C(=O)O)c1ccc(NS(=O)(=O)C(F)(F)F)cc1 (centres undefined)	10%		
CC(C(=O)O)c1ccc(NS(C)(=O)=O)cc1 (centres undefined)	-8%		
CC(C(=O)O)c1cccc(C(=O)c2cccs2)c1 (centres undefined)	51%	50%	

Compound	inhibition at 0.01 µM [1]	inhibition at 0.01 µM [2]	also measured
CCC(=O)Oc1ccc(C(C)C(=O)O)cc1 (centres undefined)	-6%		
CC(C(=O)O)c1ccc(CC2CCCC2)cc1 (centres undefined)	10%	40%	
CC(C(=O)O)c1ccc(NS(=O)(=O)c2ccccc2Cl)cc1 (centres undefined)	-2%	66%	
CC(C(=O)O)c1cccc(C(=O)C2CCCC2)c1 (centres undefined)	-5%	2%	
CCc1ccccc1S(=O)(=O)Nc1ccc(C(C)C(=O)O)cc1 (centres undefined)	47%	80%	
C[C@@H](C(=O)O)c1ccc(OS(=O)(=O)C(F)(F)F)cc1	68%	65%	inhibition at 10 µM (Macrophage): 17%
CCCCc1cccc(C(C)C(=O)O)c1 (centres undefined)	3%		
CCC(O)c1cccc(C(C)C(=O)O)c1 (centres undefined)	57%	40%	
CC(C)C(=O)c1cccc(C(C)C(=O)O)c1 (centres undefined)	20%		
CC(C(=O)O)c1cccc(Cc2ccccc2)c1 (centres undefined)	10%		
CC(C)Cc1ccc([C@@H](C)C(=O)NS(C)(=O)=O)cc1 [REPARIXIN]			Activity (L1.2 [4]): Active; IC50 (L1.2 [5]): 80 nM; IC50 (L1.2 [6]): 5.6 nM; inhibition at 0.1 µM (L1.2 [7]): 80%
C[C@@H](C(=O)O)c1cccc(C(=O)c2ccccc2)c1 [R-KETOPROFEN]	64%	61%	
CC(C(=O)O)c1ccc(NS(=O)(=O)C(C)C)cc1 (centres undefined)	44%		
CC(C)c1ccc(C(C)C(=O)O)cc1 (centres undefined)	15%		
C[C@@H](C(=O)NS(=O)(=O)c1ccccc1)c1ccc(OS(=O)(=O)C(F)(F)F)cc1	43%	8%	
CONC(=O)[C@H](C)c1ccc(OS(=O)(=O)C(F)(F)F)cc1	60%	40%	
CC(C)S(=O)(=O)NC(=O)[C@H](C)c1ccc(OS(=O)(=O)C(F)(F)F)cc1	60%	15%	
CCC(=O)c1cccc(C(C)C(=O)O)c1 (centres undefined)	1%		
CC(=O)c1cccc([C@@H](C)C(=O)O)c1	5%		
CC(C)NC(=O)[C@H](C)c1ccc(OS(=O)(=O)C(F)(F)F)cc1		72%	Inhibition [8]: 50%
CC(C(=O)O)c1ccc(OS(=O)(=O)C(C)C)cc1 (centres undefined)	49%	46%	
CC(C(=O)O)c1cccc(Oc2ccccc2)c1 (centres undefined) [FENOPROFEN]	-17%		
C[C@@H](C(=O)NS(=O)(=O)c1ccccc1Cl)c1ccc(OS(=O)(=O)C(F)(F)F)cc1	18%		
CC(C(=O)O)c1ccc(OS(=O)(=O)C(F)(F)F)cc1 (centres undefined)	57%	57%	
Cc1ccc(S(=O)(=O)Oc2ccc(C(C)C(=O)O)cc2)cc1 (centres undefined)	49%	65%	
CC(C(=O)O)c1ccc(OS(C)(=O)=O)cc1 (centres undefined)	5%		
C[C@@H](C(=O)N(C)O)c1ccc(OS(=O)(=O)C(F)(F)F)cc1	48%	47%	

Compound	inhibition at 0.01 µM [1]	inhibition at 0.01 µM [2]	also measured
C/C=C/c1ccc(C(C)C(=O)O)cc1 (centres undefined)	11%		
CC(C(=O)O)c1ccc(CC2CCC2)cc1 (centres undefined)	55%	59%	
C[C@@H](C(=O)Nc1cccnc1)c1ccc(OS(=O)(=O)C(F)(F)F)cc1	5%		
C[C@@H](C(=O)Nc1ncco1)c1ccc(OS(=O)(=O)C(F)(F)F)cc1	50%	48%	
CC(C(=O)O)c1cccc(C(O)c2ccccc2)c1 (centres undefined) [2-{3-[HYDROXY(PHENYL)METHYL]PHENYL}PROPANOIC ACID]	31%	40%	
CC(O)c1cccc(C(C)C(=O)O)c1 (centres undefined)	43%	40%	
CC(C(=O)O)c1ccc(C(C)(C)C)cc1 (centres undefined)	6%		
C[C@@H](C(=O)NC1CCCC1)c1ccc(OS(=O)(=O)C(F)(F)F)cc1	0%		
CC(C)ONC(=O)[C@H](C)c1ccc(OS(=O)(=O)C(F)(F)F)cc1	50%	40%	
CC(C(=O)O)c1ccc(-c2ccccc2)cc1 (centres undefined)	0%		
CC(C)Cc1cccc(C(C)C(=O)O)c1 (centres undefined)	-10%		
CC(C(=O)O)c1ccc(OS(=O)(=O)c2ccccc2)cc1 (centres undefined)	55%	54%	
C[C@@H](C(=O)NS(=O)(=O)C(F)(F)F)c1ccc(OS(=O)(=O)C(F)(F)F)cc1	-4%		
C[C@@H](C(=O)Nc1nc(C(F)(F)F)cs1)c1ccc(OS(=O)(=O)C(F)(F)F)cc1	64%	60%	
CC(C(=O)O)c1cccc(S(=O)(=O)c2ccccc2)c1 (centres undefined)	9%		
CCC(C)c1cccc(C(C)C(=O)O)c1 (centres undefined)			Inhibition [9]: 50%
C/C=C/c1cccc(C(C)C(=O)O)c1 (centres undefined)	-1%		
C=C(c1ccccc1)c1cccc(C(C)C(=O)O)c1 (centres undefined)	47%	2%	
C[C@@H](C(=O)NS(=O)(=O)c1cccnc1)c1ccc(OS(=O)(=O)C(F)(F)F)cc1	11%		
CC(C(=O)O)c1ccc(N2CCCC2=O)cc1 (centres undefined)	10%		
CCC(CC)c1cccc(C(C)C(=O)O)c1 (centres undefined)	58%	67%	
CC(C(=O)O)c1cccc(C(=O)c2ncco2)c1 (centres undefined)	26%		
CC(C(=O)O)c1ccc(NC(=O)c2ccccc2)cc1 (centres undefined)	8%		
C[C@@H](C(=O)Nc1ccccc1)c1ccc(OS(=O)(=O)C(F)(F)F)cc1	10%		
CC(C)=Cc1ccc(C(C)C(=O)O)cc1 (centres undefined)	14%		
CC(Cc1cccc(C(C)C(=O)O)c1)c1ccccc1 (centres undefined)	0%		
